Measurements as given in ChEMBL document CHEMBL1132994, “Synthesis and anticonvulsant and neurotoxic properties of substituted N-phenyl derivatives of the phthalimide pharmacophore” (J Med Chem, 2000).
Calls of active or inactive are those of the source. The rule behind the calls is not given here.

How the values were obtained:
Mus musculus [1] = experiment: Anticonvulsant activity in mice through seizures induced by maximal electroshock (MES) tests after ip administration at a concentration of 300 mg/kg after 4 hours; Inactive; format: functional, organism-based; set-up: dose 300 mg/kg
Mus musculus [2] = experiment: Anticonvulsant activity in mice through seizures induced by sc pentylenetetrazole (intraperitoneal administration at a concentration of 300 mg/kg after 4 hours; Inactive; format: functional, organism-based; set-up: dose 300 mg/kg
Mus musculus [3] = experiment: Neurotoxicity by rotarod test after intraperitoneal administration at a concentration of 300 mg/kg after 30 minutes; Inactive; format: functional, organism-based; set-up: dose 300 mg/kg
Mus musculus [4] = experiment: Neurotoxicity determined by rotarod test after intraperitoneal administration at a concentration of 300 mg/kg after 4 hours; Inactive; format: functional, organism-based; set-up: dose 300 mg/kg
Mus musculus [5] = experiment: Anticonvulsant activity in mice through seizures induced by sc pentylenetetrazole (intraperitoneal administration at a concentration of 300 mg/kg after 30 min; Inactive; format: functional, organism-based; set-up: dose 300 mg/kg
Mus musculus [6] = experiment: Anticonvulsant activity in mice through seizures induced by maximal electroshock (MES) tests after ip administration at a concentration of 100 mg/kg after 30 min; Inactive; format: functional, organism-based; set-up: dose 100 mg/kg
Mus musculus [7] = experiment: Anticonvulsant activity in mice through seizures induced by subcutaneous pentylenetetrazole (scPTZ) tests after ip administration at a concentration of 300 mg/kg after 30 min; Inactive; format: functional, organism-based; set-up: dose 300 mg/kg
Mus musculus [8] = experiment: Anticonvulsant activity in mice through seizures induced by subcutaneous pentylenetetrazole (scPTZ) tests after ip administration at a concentration of 300 mg/kg after 4 hours; Inactive; format: functional, organism-based; set-up: dose 300 mg/kg
Mus musculus [9] = experiment: Anticonvulsant activity in mice through seizures induced by maximal electroshock (MES) tests after ip administration at a concentration of 300 mg/kg after 4 hours; Active; format: functional, organism-based; set-up: dose 300 mg/kg
Mus musculus [10] = experiment: Anticonvulsant activity in mice through seizures induced by maximal electroshock (MES) tests after ip administration at a concentration of 100 mg/kg after 30 min; Active; format: functional, organism-based; set-up: dose 100 mg/kg
Mus musculus [11] = experiment: Anticonvulsant activity in mice through seizures induced by maximal electroshock (MES) tests after ipb administration at a concentration of 300 mg/kg after 4 hours.; Inactive; format: functional, organism-based; set-up: dose 300 mg/kg
Mus musculus [12] = experiment: Anticonvulsant activity in mice through seizures induced by maximal electroshock (MES) tests after ip administration at a concentration of 300 mg/kg after 4 hour; Active; format: functional, organism-based; set-up: dose 300 mg/kg
Mus musculus [13] = experiment: Anticonvulsant activity in mice through seizures induced by subcutaneous pentylenetetrazole (scPTZ) tests after ip administration at a concentration of 300 mg/kg after 30 min; Active; format: functional, organism-based; set-up: dose 300 mg/kg
Mus musculus [14] = experiment: Neurotoxicity by rotarod test after intraperitoneal administration at a concentration of 300 mg/kg after 4 hours; Active; format: functional, organism-based; set-up: dose 300 mg/kg
Mus musculus [15] = experiment: Neurotoxicity by rotarod test after intraperitoneal administration at a concentration of 300 mg/kg after 30 minutes; Active; format: functional, organism-based; set-up: dose 300 mg/kg
Mus musculus [16] = experiment: Anticonvulsant activity in mice through seizures induced by subcutaneous pentylenetetrazole (scPTZ) tests after ip administration at a concentration of 300 mg/kg after 4 hours; Active; format: functional, organism-based; set-up: dose 300 mg/kg
Mus musculus [17] = experiment: Anticonvulsant activity in mice through seizures induced by maximal electroshock (MES) tests after intraperitoneal administration at a concentration of 300 mg/kg after 4 hours; Inactive; format: functional, organism-based; set-up: dose 300 mg/kg
Rattus norvegicus [18] = experiment: Anticonvulsant activity was measured in rats through seizures induced by maximal electroshock (MES) tests by oral administration of drug after 1 hour.; format: functional
In short: (§1)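 Rats given a single oral dose of 30 or 50 mg/kg, depending on compound; MES protection scored at 15, 30, 60, 120 and 240 min. Activity graded by fraction of animals protected (0-25%, 25-50%, 50-75%, 75-100%); neurotoxicity monitored at the same time points.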

Rattus norvegicus [19] = experiment: Anticonvulsant activity was measured in rats through seizures induced by maximal electroshock (MES) tests by oral administration of drug after 2 hours.; format: functional; in short: as §1
Rattus norvegicus [20] = experiment: Anticonvulsant activity was measured in rats through seizures induced by maximal electroshock (MES) tests by oral administration of drug after 4 hours.; format: functional; in short: as §1
[21] = dose eliciting minimal neurological toxicity in 50% of animals.; format: organism-based; conditions: rat, in vivo
Rattus norvegicus [22] = experiment: Effective dose required to assure anticonvulsant protection in 50% of rats dosed orally by MES test.; format: functional; conditions: po
In short: (§2)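 Rats dosed orally; ED50 is the dose giving anticonvulsant protection in 50% of animals in the MES or scPtz test. TD50 is the minimal neurotoxic dose in 50% of animals. Time to peak effect was also determined.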

Rattus norvegicus [23] = experiment: Anticonvulsant activity was measured in rats through seizures induced by maximal electroshock (MES) tests by oral administration of drug after 15 minutes; No activity; format: functional, organism-based; in short: as §1
Rattus norvegicus [24] = experiment: Effective dose required to assure anticonvulsant protection in 50% of rats dosed orally by scPTZ test.; format: functional; conditions: po; in short: as §2
Rattus norvegicus [25] = experiment: Toxicity screening in rats dosed orally with the compound; No toxicity; format: organism-based; conditions: in vivo, po
Mus musculus [26] = experiment: Anticonvulsant activity in mice through seizures induced by maximal electroshock (MES) tests after ip administration at a concentration of 100 mg/kg after 30 min; active; format: functional, organism-based; set-up: dose 100 mg/kg
Mus musculus [27] = experiment: Anticonvulsant activity in mice through seizures induced by sc pentylenetetrazole (intraperitoneal administration at a concentration of 300 mg/kg after 4 hours; active; format: functional, organism-based; set-up: dose 300 mg/kg
Mus musculus [28] = experiment: Anticonvulsant activity in mice through seizures induced by subcutaneous pentylenetetrazole (scPTZ) tests after ip administration at a concentration of 300 mg/kg after 30 min; active; format: functional, organism-based; set-up: dose 300 mg/kg
Rattus norvegicus [29] = experiment: Anticonvulsant activity was measured in rats through seizures induced by maximal electroshock (MES) tests by oral administration of drug after 15 minutes.; format: functional; in short: as §1
Mus musculus [30] = experiment: Anticonvulsant activity in mice through seizures induced by scpentylenetetrazol (intraperitoneal administration at a concentration of 300 mg/kg after 4 hours; Inactive; format: functional, organism-based; set-up: dose 300 mg/kg
Rattus norvegicus [31] = experiment: Anticonvulsant activity was measured in rats through seizures induced by maximal electroshock (MES) tests by oral administration of drug after 30 minutes.; format: functional; in short: as §1
Mus musculus [32] = experiment: Neurotoxicity by rotarod test after intraperitoneal administration at a concentration of 300 mg/kg after 4 hours.; Inactive; format: functional, organism-based; set-up: dose 300 mg/kg
Mus musculus [33] = experiment: Neurotoxicity by rotarod test after intraperitoneal administration at a concentration of 300 mg/kg after 30 minutes.; active; format: functional, organism-based; set-up: dose 300 mg/kg
Mus musculus [34] = experiment: Neurotoxicity by rotarod test after intraperitoneal administration at a concentration of 300 mg/kg after 30 minutes; active; format: functional, organism-based; set-up: dose 300 mg/kg

Row | SMILES | Activity (Mus musculus [1]) | Activity (Mus musculus [2]) | Activity (Mus musculus [3]) | Activity (Mus musculus [4]) | Activity (Mus musculus [5]) | Activity (Mus musculus [6]) | Activity (Mus musculus [7]) | further results
1 | Cc1c(N2C(=O)c3ccccc3C2=O)cccc1[N+](=O)[O-] | inactive | inactive | inactive | inactive | inactive | inactive | – | –
2 | Cc1c(C(=O)O)cccc1N1C(=O)c2ccccc2C1=O | inactive | – | inactive | inactive | – | inactive | inactive | Activity (Mus musculus [8]): inactive
3 | Cc1cc([N+](=O)[O-])ccc1N1C(=O)c2ccccc2C1=O | – | inactive | inactive | inactive | – | inactive | inactive | Activity (Mus musculus [9]): Active
4 | Cc1ccc(N)cc1N1C(=O)c2ccccc2C1=O | inactive | – | inactive | inactive | inactive | – | – | Activity (Mus musculus [10]): Active; Activity (Mus musculus [8]): inactive
5 | O=C1c2ccccc2C(=O)N1c1ccc([N+](=O)[O-])cc1Cl | – | inactive | inactive | inactive | – | inactive | inactive | Activity (Mus musculus [11]): inactive
6 | Cc1cccc([N+](=O)[O-])c1N1C(=O)c2ccccc2C1=O | – | – | inactive | inactive | inactive | inactive | – | Activity (Mus musculus [12]): Active; Activity (Mus musculus [8]): inactive
7 | Cc1ccc([N+](=O)[O-])cc1N1C(=O)c2ccccc2C1=O | – | – | – | – | – | – | – | Activity (Mus musculus [13]): Active; Activity (Mus musculus [14]): Active; Activity (Mus musculus [10]): Active; Activity (Mus musculus [9]): Active; Activity (Mus musculus [15]): Active; Activity (Mus musculus [16]): Active
8 | Cc1cc(N)ccc1N1C(=O)c2ccccc2C1=O | – | inactive | – | – | – | – | inactive | Activity (Mus musculus [14]): Active; Activity (Mus musculus [10]): Active; Activity (Mus musculus [9]): Active; Activity (Mus musculus [15]): Active
9 | COc1ccc(N2C(=O)c3ccccc3C2=O)c(OC)c1 | – | inactive | inactive | inactive | inactive | inactive | – | Activity (Mus musculus [17]): inactive
10 | O=C1c2ccccc2C(=O)N1c1ccc([N+](=O)[O-])cc1 | inactive | inactive | inactive | inactive | inactive | inactive | – | –
11 | Cc1cccc(N)c1N1C(=O)c2ccccc2C1=O | – | – | – | inactive | – | – | inactive | Activity in animals (Rattus norvegicus [18]): 75%; Activity in animals (Rattus norvegicus [19]): 25%; Activity (Mus musculus [10]): Active; Activity (Mus musculus [9]): Active; Activity (Mus musculus [15]): Active; Activity in animals (Rattus norvegicus [20]): 25%; TD50 [21]: > 500 mg/kg; ED50 (Rattus norvegicus [22]): 28.3 mg/kg; Activity in animals (Rattus norvegicus [23]): No activity; Activity (Mus musculus [8]): inactive; ED50 (Rattus norvegicus [24]): > 250 mg/kg; Toxicity (Rattus norvegicus [25]): No toxicity
12 | COc1ccc(N2C(=O)c3ccccc3C2=O)c(C)c1 | inactive | – | inactive | inactive | – | – | – | Activity (Mus musculus [26]): Active; Activity (Mus musculus [27]): Active; Activity (Mus musculus [28]): Active
13 | Cc1c(N)cccc1N1C(=O)CCC1=O | inactive | inactive | inactive | inactive | inactive | – | – | Activity (Mus musculus [26]): Active
14 | Cc1cccc(C)c1N1C(=O)c2ccccc2C1=O | inactive | – | inactive | inactive | inactive | – | – | Activity in animals (Rattus norvegicus [19]): 25%; Activity (Mus musculus [26]): Active; Activity in animals (Rattus norvegicus [29]): 50%; Activity in animals (Rattus norvegicus [20]): 50%; Activity (Mus musculus [30]): inactive; Toxicity (Rattus norvegicus [25]): No toxicity; Activity in animals (Rattus norvegicus [31]): 50%
15 | COC(=O)c1ccccc1N1C(=O)c2ccccc2C1=O | inactive | inactive | – | – | inactive | – | – | Activity (Mus musculus [32]): inactive; Activity (Mus musculus [33]): Active
16 | Cc1c(N)cccc1N1C(=O)c2ccccc2C1=O | – | inactive | inactive | inactive | – | – | inactive | Activity in animals (Rattus norvegicus [18]): 100%; Activity in animals (Rattus norvegicus [19]): 100%; Activity (Mus musculus [10]): Active; Activity (Mus musculus [9]): Active; Activity in animals (Rattus norvegicus [29]): 100%; Activity in animals (Rattus norvegicus [20]): 100%; TD50 [21]: > 400 mg/kg; ED50 (Rattus norvegicus [22]): 8 mg/kg; ED50 (Rattus norvegicus [24]): > 200 mg/kg; Toxicity (Rattus norvegicus [25]): No toxicity; Activity in animals (Rattus norvegicus [31]): 100%
17 | Cc1cccnc1N1C(=O)c2ccccc2C1=O | inactive | inactive | – | inactive | – | – | – | Activity in animals (Rattus norvegicus [18]): 50%; Activity in animals (Rattus norvegicus [19]): 50%; Activity (Mus musculus [26]): Active; Activity in animals (Rattus norvegicus [29]): 25%; Activity (Mus musculus [28]): Active; Activity (Mus musculus [34]): Active; Toxicity (Rattus norvegicus [25]): No toxicity; Activity in animals (Rattus norvegicus [31]): 50%
